Data on one compound can be found in ChEMBL document CHEMBL4177761, “Highlights of the Structure-Activity Relationships of Benzimidazole Linked Pyrrolidines Leading to the Discovery of the Hepatitis C Virus NS5A Inhibitor Pibrentasvir (ABT-530)” (J Med Chem, 2018).

Series [1] addresses T1, Nonstructural protein 5A (Hepatitis C virus) (UniProt Q5L478).
T1 sequence (whole entry): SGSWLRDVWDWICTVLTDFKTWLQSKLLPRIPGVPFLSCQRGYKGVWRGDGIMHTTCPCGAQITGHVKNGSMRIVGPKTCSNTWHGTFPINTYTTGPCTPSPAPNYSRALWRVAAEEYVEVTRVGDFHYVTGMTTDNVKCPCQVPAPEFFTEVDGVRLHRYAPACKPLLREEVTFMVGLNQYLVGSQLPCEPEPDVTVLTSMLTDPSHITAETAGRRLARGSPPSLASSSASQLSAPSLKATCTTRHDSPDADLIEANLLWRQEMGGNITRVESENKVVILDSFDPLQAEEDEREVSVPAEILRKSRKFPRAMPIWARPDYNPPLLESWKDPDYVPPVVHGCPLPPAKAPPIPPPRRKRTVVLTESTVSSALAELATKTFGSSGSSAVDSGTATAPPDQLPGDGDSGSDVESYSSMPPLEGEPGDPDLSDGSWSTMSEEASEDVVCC
Description: Inhibition of NS5A Q30R mutant in HuH7 cell infected HCV genotype 1a H77 assessed as decrease in viral replication after 4 days by luciferase reporter gene assay relative to wild type protein. The conditions noted are these: Hepatitis C virus (isolate H77). Put shortly:
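Stable subgenomic luciferase replicons in Huh-7 cells: genotype 1a-H77 carrying NS5A substitutions M28T, Q30E, Q30R, Y93C, Y93H or Y93N, tested alongside the wild-type replicon. Cells are incubated 4 days with compound in DMEM with 5% FBS. Luciferase read-out, EC50 by 4-parameter logistic fit, and fold change versus wild type.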
For orientation: Reporter assays use an easily measured gene product as a stand-in for the process of interest.

Series [2] is described as follows: Half life in mouse at 3 mg/kg, iv by LC-MS method. It counts as ADME, organism-based. The conditions noted are these: in vivo. Put shortly:
(§1)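 Single dose, 3 mg/kg, in mouse or rat. IV vehicle: DMSO:Tween 80:PEG-400:D5W 2:5:20:73 (v/v). PO vehicle: Phosol 53 MCT:PEG-400:Poloxamer 124:Cremophor RH40 40:20:20:20 (w/w). Acetonitrile protein precipitation, then LC-MS/MS in negative-ion MRM against an internal standard; LOQ ~20 ng/mL.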

Series [3] in a line: AUClast in mouse at 3 mg/kg, iv by LC-MS method. It counts as ADME, organism-based. The arrangement: dose 3 mg/kg, route intravenous, time 0 - last. To be noted: in vivo. The gist of the method: as §1
Series [4] can be described thus: Half life in rat at 3 mg/kg, iv by LC-MS method. It counts as ADME, organism-based. To be noted: in vivo. Put shortly:
as §1

Series [5] can be described thus: Apparent volume of distribution in dog at 1 mg/kg, iv by LC-MS method. To be noted: in vivo, read-out: Vc. It counts as ADME, organism-based, Canis lupus familiaris. The gist of the method: (§2)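 Single dose in dog or monkey, 1 mg/kg IV or 2.5 mg/kg PO. Plasma drug measured by LC-MS after acetonitrile protein precipitation with an internal standard. Quantified by linear regression of parent/internal-standard peak-area ratio against spiked standards.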

A short description of series [6]: Plasma clearance in monkey at 1 mg/kg, iv by LC-MS method. It counts as ADME, organism-based, Macaca mulatta. The conditions noted are these: rhesus monkey. Put shortly: as §2
A short description of series [7]: Cmax in dog at 2.5 mg/kg, po by LC-MS method. The series is classed as ADME, organism-based, Canis lupus familiaris. To be noted: in vivo. Details: dose 2.5 mg/kg, route oral. Put shortly: as §2
Series [8] can be described thus: Half life in monkey at 2.5 mg/kg, po by LC-MS method. To be noted: rhesus monkey, in vivo. The series is classed as ADME, organism-based, Macaca mulatta. Put shortly:
as §2

In the case of `COC(=O)N[C@H](C(=O)N1CCC[C@H]1c1nc2cc([C@H]3CC[C@H](c4cc5nc([C@@H]6CCCN6C(=O)[C@@H](NC(=O)OC)[C@@H](C)OC)[nH]c5cc4F)N3c3cc(F)c(N4CCC(c5ccc(F)cc5)CC4)c(F)c3)c(F)cc2[nH]1)[C@@H](C)OC` [PIBRENTASVIR], the fold change (FC) in series [1] turned out to be 1.7. Also, the figures for the half-life in series [2], in series [4] and in series [8] were 2 h, 6.2 h and 5.69 h, respectively. Further, the AUC(0-t) in series [3] came out at 252 µg·h/mL. In series [5], the Vd was 0.1 L/kg. For the same compound, the clearance in series [6] was 2.5 mL/min/kg. Further, the concentration in series [7] peaked (Cmax) at 562 nM.

A word on the half-life: it is how long it takes for the measured level to halve. As usually defined, the AUC(0-t) is the area under the concentration-time curve up to a stated or last time point. A word on the clearance: it is the rate of elimination divided by the concentration. One may read the Cmax as the peak of the concentration-time curve.
